S100A4 inh HTS: blocks human S100A4 binding to myosin IIA peptide; P26447; S100A4/TAMRA-MyoIIA peptide fluorescence polarization; inhibition, % at 10.7 µM; 360,000 compounds, 0.14% hits; AID 652163;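 active = mean inhibition of at least 70% across replicates, with every replicate also reaching that level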
Target sequence (P26447 whole entry, looked up): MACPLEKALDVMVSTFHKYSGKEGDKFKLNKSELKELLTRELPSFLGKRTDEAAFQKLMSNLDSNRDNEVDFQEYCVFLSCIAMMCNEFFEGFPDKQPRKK
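Test system: S100A4 monomer protein. Medium: HEPES buffer with Ca2+, pH 7.2. Reagent: fluorescent myosin IIA peptide, 5 nM. Compound dosing: single-point compound testing. Timing: 5 min between mix addition and reading. Benchmarks: DMSO neutral and TFP positive wells.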
Cneo AK release: Cryptococcus neoformans lysis via adenylate kinase release. C. neoformans lysis, adenylate kinase release luminescence, 4 h; normalised: neutral wells 0, clomiphene wells 100. lysis activity, % at 15 µM. 360,000 compounds, 0.2% hits;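 active = mean lysis activity across replicates of at least 80%, whatever share of replicates individually reach that level; inactive = mean lysis activity below 80%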
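Signal: Adenylate kinase release luminescence | Assay system: Log-phase Cryptococcus neoformans yeast cells | Input: Cells at 5 × 10^6 per mL | Buffer or medium: Fresh YPD growth medium | Compound: Single dose | Schedule: Static 4 h at 37 °C with compound, 1 h detection | Controls: Clomiphene | Read-out: Luminescence rise reflecting yeast cell lysis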
PGC1a acetyl inh: PGC1a acetylation modulation, inhibitor mode | U2OS PGC1a acetylation, AlphaScreen anti-acetyl-lysine; with virally co-expressed GCN5 acetyltransferase | 350,000 compounds, 0.17% hits | AID 651687 | inhibition, % at 15.6 µM;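 active = every replicate shows inhibition of at least 40%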;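 note: 0% = neutral control wells and 100% = positive control wells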
Statin myotox sup: suppressors of simvastatin-induced myotoxicity in C2C12 myotubes | ATP luminescence, 48 h; scaled: DMSO 0, geranylgeraniol control 100 | rescue of ATP level, % at 7.49 µM | 330,000 compounds, 0.78% hits | AID 602340;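 active = mean ATP rescue above about 67%, or every replicate alone reaching that limit, limit read from the data, passing the limit was not always enough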;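 note: myotubes were challenged with 10 µM simvastatin during compound exposure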
SIRT5 block: blocks human SIRT5 desuccinylation of peptide. Q9NXA8. Purified SirT5, succinyl-peptide AMC, trypsin-coupled fluorescence. inhibition, % at 15 µM. 330,000 compounds, 1.1% hits. AID 652115; in the data active = inhibition above about 15%
Target sequence (Q9NXA8 whole entry, looked up): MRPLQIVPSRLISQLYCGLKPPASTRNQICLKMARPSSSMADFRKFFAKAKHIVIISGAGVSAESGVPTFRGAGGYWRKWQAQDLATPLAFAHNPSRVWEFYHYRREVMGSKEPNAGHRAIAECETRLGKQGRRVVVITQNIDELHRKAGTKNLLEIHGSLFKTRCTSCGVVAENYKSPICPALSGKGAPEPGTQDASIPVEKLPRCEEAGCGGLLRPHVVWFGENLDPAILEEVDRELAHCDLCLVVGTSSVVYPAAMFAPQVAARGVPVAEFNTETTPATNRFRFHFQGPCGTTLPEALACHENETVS
Ecoli rRNA inh: selective bacterial rRNA inhibition in E. coli | GFP signal change (wild-type ribosome), % (test concentration not listed) | 350,000 compounds, 1.6% hits | E. coli WT GFP vs humanized-ribosome RFP mutants, fluorescence, 24 h; hits give low values; DMSO median 0, no signal -100;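 active = significant combined selectivity score with lowered wild-type GFP, culture density cut under 30%, mutant RFP and density less affected; inactive = any of these conditions unmet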
Numbers without * were called inactive; . = not tested or not shown; ! = not confirmed by another sample. A selection: hits, their analogues and other compounds. The true share with any hit is near 3%.

SMILES	S100A4 inh HTS	Cneo AK release	PGC1a acetyl inh	Statin myotox sup	SIRT5 block	Ecoli rRNA inh
CCc1nc(N)nc(N)c1-c1ccc(Cl)cc1	2	-2	48*	-6	-5	.
CS(=O)(=O)N1CCc2cc(C(=O)N3CCOCC3)ccc21	.	1	-13	98*	.	.
Cc1noc(C)c1S(=O)(=O)Nc1cccc2c1O[C@@H](CN(C)Cc1ccc(Cl)c(Cl)c1)[C@@H](C)CN([C@@H](C)CO)C2=O	-19	-1	-20	30	4	-4
C[C@H](NC(=O)C[C@H]1C[C@@H]2c3cc(NC(=O)CN(C)C)ccc3O[C@@H]2[C@H](CO)O1)c1ccccc1	108*	8	-5	1	2	6
O=C(C[C@@H]1CC[C@@H]2[C@H](COC[C@@H](O)CN2C(=O)c2ccc(F)cc2)O1)NCCCN1CCOCC1	-53	1	3	-9	-1	-1
COc1cc2[nH]c(=S)nc(NCCc3ccc(C)cc3)c2cc1OC	2	.	.	.	-1	-26*
C[C@H](CO)N1C[C@H](C)[C@@H](CN(C)C(=O)C2CCCCC2)Oc2cc(C3=CCCCC3)ccc2S1(=O)=O	12	0	-1	-19	10	-9
COc1ccc(/C=C2/C(=O)N(c3nc4ccccc4s3)N=C2CSc2ccc(Cl)cc2)cc1	-11	.	.	.	18*	0
O=C1C(N2CCOCC2)=C(n2nnc3ccccc32)C(=O)c2ccccc21	.	-5	61*	-74	.	.
Cc1ccc(S(=O)(=O)N(C)C[C@@H]2OCCCC[C@H](C)Oc3ccc(NS(=O)(=O)c4ccc(F)cc4)cc3C(=O)N([C@H](C)CO)C[C@H]2C)cc1	-14	2	4	1	22*	0
Cc1ccc(NC(=S)Nc2ccc(OC(F)F)c(Cl)c2)cc1Cl	2	-2	7	0	3	-60
c1ccc(CCCNCCCn2cnc3c(OCc4ccccc4)ncnc32)cc1	-4	-1	-5	-6	-4	.
CC(C)NC(=O)c1cccc(Br)c1	-1	2	4	-3	28*	2
CCN(CC)S(=O)(=O)c1cccc(-c2nnc(SCC(=O)NCCC3=CCCCC3)n2N)c1	.	1	-3	124*	.	.
C[C@@H]1CN([C@@H](C)CO)C(=O)c2cc(NC(=O)C3CCCCC3)ccc2O[C@@H](C)CCCCO[C@@H]1CN(C)C(=O)NC1CCCCC1	6	97*	10	-48	-1	-4
Cc1noc(C)c1S(=O)(=O)Nc1ccc2c(c1)C(=O)N([C@H](C)CO)C[C@H](C)[C@H](CN(C)C(=O)Nc1ccc3c(c1)OCO3)O2	-10	-1	-7	-28	0	2
CCN1CCN(Cc2ccc(C(=O)Nc3ccc(C)c(NCc4cnc(NC(=O)OC)cn4)c3)cc2C(F)(F)F)CC1	0	9	-33	2	-2	-17*!
CCOc1ccccc1CNC(=O)c1cc2oc3ccccc3c2n1C	.	0	-88	-3	.	.
C[C@H]1CN([C@@H](C)CO)C(=O)c2cccc(NC(=O)C3CC3)c2O[C@@H]1CN(C)C(=O)Nc1ccc(F)cc1	0	1	-4	-1	-4	-3
C[C@H]1CN(C)C(=O)c2cccc(NS(C)(=O)=O)c2O[C@H]1CN(C)C	.	.	.	.	.	0
Cc1nn(Cc2cccc(C(=O)O)c2)c(C)c1[N+](=O)[O-]	-2	-1	-4	.	4	5
CC(C)Cn1c(=S)[nH]c2ccccc2c1=O	2	.	5	.	1	2
CO[C@H]1CN(C)C(=O)c2cc(NC(=O)C3CCOCC3)ccc2OC[C@H](C)NC[C@H]1C	43	0	-9	2	-3	2
CSc1nc2nccc(/C=C\c3ccccc3)n2n1	.	-1	50*	-6	.	.
C[C@H]1CCCCO[C@@H](CN(C)C(=O)Nc2ccc(C(F)(F)F)cc2)[C@@H](C)CN([C@@H](C)CO)C(=O)c2cc(NC(=O)Nc3ccccc3)ccc2O1	2	-1	7	.	1	0
Nc1ccc(N=Nc2ccc(O)cc2)c(N)n1	2	.	.	.	.	-16*
